This is an account of results in publication PMC3952852 (Molecular Biology of the Cell, 2014).

SMILES strings stand for the structures. Bounds are passed on as bounds.

The target of assay [1] is T1, LIMK1 (Homo sapiens, UniProt P53667). Briefly: in vitro kinase assay, LIMK1. As to conditions: cofilin substrate; for effect on the kinase activity of LIMK1: concentrations of 1–30 μM. Format: biochemical.
The test system of assay [2] is P-cofilin in N1E-115 cells. Briefly: cofilin phosphorylation immunoblot in LIMK1-CFP-overexpressing N1E-115 cells. Format: cell-based. The settings on record: 30 min. On the technique in general: In western blotting, separated proteins are transferred to a membrane and probed.
A further assay deals with JCaM1.6 cells. Briefly: CXCL12-induced chemotaxis, Transwell, JCaM1.6 cells. Format: cell-based. The settings on record: Lck-deficient JCaM1.6, pretreated 30 min, 5 nM CXCL12, 3 h. The procedure, abridged:
(§1)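 Cells at 2×10^6 cells/ml in RPMI1640 with 0.5% BSA were pretreated 30 min at room temperature with test compound or vehicle (final 0.3% DMSO). 2×10^5 cells went into the upper well (5-µm pore Transwell). The lower well held RPMI, 0.5% BSA, 5 nM CXCL12 and compound or vehicle. After 3 h at 37°C, migrated cells in the lower well were counted. Mean ± SD of four independent experiments; one-way ANOVA with Dunnett's test.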

A further assay concerns the target CaMKIα (Homo sapiens, UniProt Q14012). Briefly: in vitro kinase assay, CaMKIα. It is filed as biochemical.
The test system of assay [3] is epidermal Langerhans cells. Nature of the assay: hapten. As to conditions: 20 μM topical. Format: in vivo, mouse. The procedure, abridged:
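BALB/c mice (8–10 wk): each ear painted with 20 µl of 20 µM test compound in 2% DMSO in 1:4 acetone/olive oil, or vehicle. 30 min later, 20 µl 3% TNCB or vehicle applied, ± 20 µM compound; repainted at 12 h; ears taken 24 h post-TNCB. NH4SCN-separated, acetone-fixed epidermal sheets stained with FITC anti-I-Ad; confocal imaging, 15 areas/ear; five experiments, mean ± SD, ANOVA/Dunnett.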

The next assay has as its system MDA-MB-231 cells. Briefly: serum-induced Matrigel invasion assay, MDA-MB-231 cells. Format: cell-based, human. As to conditions: MDA-MB-231, Matrigel, 15 h. The essentials:
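MDA-MB-231 cells (2×10^5 cells/ml) were serum-starved 3 h and resuspended in serum-free DMEM. They were pretreated 30 min at room temperature with test compound or vehicle (final 0.3% DMSO). Transwell inserts (8-µm pore) were coated with 50 µg Matrigel for 1 h at 37°C and washed three times with DMEM. 2×10^4 cells were loaded, with serum in the lower chamber. After 15 h, invaded cells on the lower membrane face were counted. Mean ± SD of six independent experiments; Dunnett's test.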

The target in another assay is PKCα (Homo sapiens, UniProt P17252). Nature of the assay: in vitro kinase assay, PKCα. It is filed as biochemical.
Assay [4] deals with Jurkat cells. Briefly: CXCL12-induced chemotaxis, Transwell, Jurkat cells. It is filed as cell-based. As to conditions: pretreated 30 min, 5 nM CXCL12, 3 h. The procedure, abridged:
as §1

For the next assay, the target named is PAK3 (Homo sapiens, UniProt O75914). Nature of the assay: in vitro kinase assay, PAK3. Format: biochemical.
In assay [5] the test system is Jurkat cells. Briefly: CXCL12-induced lamellipodium formation in Jurkat cells. It is filed as cell-based. As to conditions: Dam 30 min, then 5 nM CXCL12 for 20 min. The essentials:
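Jurkat cells were given 5 µM test compound or vehicle for 30 min, then 5 nM CXCL12 for 20 min. They were fixed and stained with rhodamine–phalloidin for F-actin, then scored into three classes: large lamellipodia, small lamellipodia, or round without lamellipodium. 200–300 cells were counted per experiment. Class percentages are mean ± SD of three independent experiments.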

In the next assay the target is ROCK (Homo sapiens, UniProt Q13464). Nature of the assay: in vitro kinase assay, ROCK. It is filed as biochemical.
The target in assay [6] is T1, LIMK1. It is filed as biochemical. The settings on record: range of inhibitor concentrations.
The subject of assay [7] is P-cofilin in Vero 2-2 cells. Briefly: 2D gel analysis of 32P-labeled phospho-proteins in whole cell lysates. Format: cell-based. The settings on record: 10 μM, 5 h.
Assay [8] deals with P-cofilin in Jurkat cells. Nature of the assay: CXCL12-induced cofilin phosphorylation in Jurkat cells. It is filed as cell-based. As to conditions: 5 nM CXCL12 for 5 min. The essentials: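 Jurkat cells (RPMI, 10% FCS) were stimulated with 5 nM CXCL12 for 5 min. Lysates in HEPES pH 7.4 lysis/kinase buffer were immunoblotted for P-cofilin, cofilin, P-MAPK and MAPK. P-cofilin was expressed relative to control cells, set at 1.0.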

For a further assay, the target named is Src (Homo sapiens, UniProt P12931). Nature of the assay: in vitro kinase assay, active Src. It is filed as biochemical.
The subject of the next assay is P-MAPK in Jurkat cells. Briefly: CXCL12-induced MAPK phosphorylation in Jurkat cells. Format: cell-based. The settings on record: 5 nM CXCL12 for 5 min. The procedure, abridged: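 Jurkat cells grown in RPMI with 10% FCS were stimulated with 5 nM CXCL12 for 5 min, with or without test compound. Cells were lysed in HEPES pH 7.4 lysis/kinase buffer containing NP-40, NaF, Na3VO4 and protease inhibitors. Lysates were immunoblotted for P-MAPK and total MAPK, alongside P-cofilin and cofilin.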

In a further assay the test system is Lck. The settings on record: read-out: IC50 for Lck; ref Jayasuriya et al., 1992; cited from earlier work.

T1 sequence (P53667 whole entry): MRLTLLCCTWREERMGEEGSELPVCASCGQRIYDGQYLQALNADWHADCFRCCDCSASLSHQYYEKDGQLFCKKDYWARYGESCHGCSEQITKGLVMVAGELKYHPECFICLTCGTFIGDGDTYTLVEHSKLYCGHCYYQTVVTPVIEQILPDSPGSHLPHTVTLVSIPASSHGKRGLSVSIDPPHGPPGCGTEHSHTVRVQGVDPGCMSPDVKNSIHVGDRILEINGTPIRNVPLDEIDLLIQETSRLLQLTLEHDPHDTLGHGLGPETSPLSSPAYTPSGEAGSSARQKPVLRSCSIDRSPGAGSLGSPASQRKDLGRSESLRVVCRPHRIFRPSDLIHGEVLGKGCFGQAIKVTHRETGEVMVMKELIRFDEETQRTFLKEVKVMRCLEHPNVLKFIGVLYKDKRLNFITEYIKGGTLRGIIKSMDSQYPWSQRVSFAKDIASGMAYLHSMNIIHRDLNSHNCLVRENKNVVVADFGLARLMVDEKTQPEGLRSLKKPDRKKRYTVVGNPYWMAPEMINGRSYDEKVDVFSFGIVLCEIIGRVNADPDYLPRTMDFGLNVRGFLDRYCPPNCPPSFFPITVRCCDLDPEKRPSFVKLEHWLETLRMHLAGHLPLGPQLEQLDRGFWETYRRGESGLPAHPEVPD
CaMKIα, sequence (Q14012 1-293, species assumed): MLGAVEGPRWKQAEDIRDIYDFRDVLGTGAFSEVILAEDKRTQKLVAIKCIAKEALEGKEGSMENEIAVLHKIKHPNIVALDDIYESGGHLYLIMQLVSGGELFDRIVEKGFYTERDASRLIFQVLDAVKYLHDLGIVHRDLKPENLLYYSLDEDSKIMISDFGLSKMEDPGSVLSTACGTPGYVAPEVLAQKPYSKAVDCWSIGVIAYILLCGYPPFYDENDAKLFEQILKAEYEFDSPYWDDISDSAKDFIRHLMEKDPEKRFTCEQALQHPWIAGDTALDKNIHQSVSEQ
PAK3, sequence (O75914 177-559, species assumed): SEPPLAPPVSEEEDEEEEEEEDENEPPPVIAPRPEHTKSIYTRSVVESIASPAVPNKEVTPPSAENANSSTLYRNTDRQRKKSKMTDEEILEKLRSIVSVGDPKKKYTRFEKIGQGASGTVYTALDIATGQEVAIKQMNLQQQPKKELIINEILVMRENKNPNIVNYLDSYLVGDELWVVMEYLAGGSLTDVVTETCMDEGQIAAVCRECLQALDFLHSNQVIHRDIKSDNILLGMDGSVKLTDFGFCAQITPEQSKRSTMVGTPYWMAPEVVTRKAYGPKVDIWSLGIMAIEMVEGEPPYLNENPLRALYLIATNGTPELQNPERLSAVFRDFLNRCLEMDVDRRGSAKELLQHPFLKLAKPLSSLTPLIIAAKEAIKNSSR
Src, sequence (P12931 270-523 limits assumed): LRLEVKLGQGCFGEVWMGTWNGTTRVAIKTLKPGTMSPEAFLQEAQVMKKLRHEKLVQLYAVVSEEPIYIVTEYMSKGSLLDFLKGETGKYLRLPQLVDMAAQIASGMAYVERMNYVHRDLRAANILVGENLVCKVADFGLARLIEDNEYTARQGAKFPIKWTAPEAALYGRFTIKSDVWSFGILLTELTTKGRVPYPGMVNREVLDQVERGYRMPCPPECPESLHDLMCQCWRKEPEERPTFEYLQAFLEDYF
ROCK, sequence (Q13464 1-727): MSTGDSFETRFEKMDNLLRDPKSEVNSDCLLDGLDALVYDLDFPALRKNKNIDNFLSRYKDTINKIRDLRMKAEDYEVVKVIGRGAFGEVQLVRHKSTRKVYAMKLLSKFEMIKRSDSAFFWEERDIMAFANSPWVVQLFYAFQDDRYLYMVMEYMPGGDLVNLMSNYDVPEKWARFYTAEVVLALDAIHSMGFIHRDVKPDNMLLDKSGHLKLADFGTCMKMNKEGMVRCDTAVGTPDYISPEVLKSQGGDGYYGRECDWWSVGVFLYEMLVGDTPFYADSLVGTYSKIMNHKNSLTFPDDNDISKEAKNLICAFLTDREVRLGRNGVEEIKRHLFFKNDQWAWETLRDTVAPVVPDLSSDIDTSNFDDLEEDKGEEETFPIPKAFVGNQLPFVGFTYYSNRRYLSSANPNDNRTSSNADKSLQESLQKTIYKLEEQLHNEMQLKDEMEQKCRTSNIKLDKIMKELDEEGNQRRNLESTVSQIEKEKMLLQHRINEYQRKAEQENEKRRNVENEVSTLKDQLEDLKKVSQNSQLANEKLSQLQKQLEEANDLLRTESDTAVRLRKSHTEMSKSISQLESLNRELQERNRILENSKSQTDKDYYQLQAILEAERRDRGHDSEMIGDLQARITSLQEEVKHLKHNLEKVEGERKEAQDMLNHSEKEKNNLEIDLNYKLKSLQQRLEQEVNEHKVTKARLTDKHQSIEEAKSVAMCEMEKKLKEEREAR

Consider `NO` [Hydroxylamine, hydroxylamine], for which the “effect of hydroxylamine alone on LIMK1 activity” value on LIMK1 [1] (LIMK1-CFP) is “no effect”.

On to `O=C1c2c(O)ccc(O)c2C(=O)c2c(NCCNCCO)ccc(NCCNCCO)c21` [mitoxantrone], for which, on LIMK1 [1], the “effect on the kinase activity of LIMK1” value was “no appreciable effect”.

A word on the IC50: it is the midpoint of a concentration-inhibition curve. Take `COc1c(C=O)c(O)cc2c1C(=O)c1ccccc1C2=O` [Dam, 3-hydroxy-1-methoxy-9,10-dioxoanthraquinone-2-carbaldehyde]: the “concentration range significantly decreasing P-cofilin level” value in assay [2] fell in the range of 5 to 10 µM. The “concentration range inhibiting CXCL12-induced chemotaxis” value with JCaM1.6 cells and in the assay with Jurkat cells [4] was 3 to 10 µM throughout. The IC50 at CaMKIα, at PKCα, against PAK3, on ROCK and on Src was greater than 20 µM in each case. The “effect on hapten-induced Langerhans cell size changes” value in assay [3] (TNCB) is given as “no apparent effect”. Also, in assay [3] (no TNCB), the “effect on Langerhans cell density of control ears” value was “no effect”. The “concentration range significantly suppressing serum-induced invasion” value with MDA-MB-231 cells fell in the range of 3 to 10 µM. The “effect on lamellipodium formation after CXCL12 stimulation” value in the assay with Jurkat cells [5] is “fewer cells with large lamellipodial protrusions and more cells with small or no lamellipodial protrusions”. In addition, the “concentration range inhibiting the kinase activity of LIMK1 in detailed in vitro BiFC assays” value on LIMK1 [6] is 5 to 10 µM. Besides, the “amount of P-cofilin in treated cells compared with untreated cells” value in assay [7] is recorded as “decreased”. For the same molecule, the “concentration range suppressing CXCL12-induced increase of P-cofilin” value in assay [8] was in the range of 3 to 10 µM. Besides, in the assay on P-MAPK in Jurkat cells, the “effect on increase in P-MAPK after CXCL12 stimulation” value is listed as “unaffected”.

For `Cc1cc(O)c2c(c1)C(=O)c1cc(O)cc(O)c1C2=O` [emodin], the “effect on the kinase activity of LIMK1” value at LIMK1 [1] is listed as “no appreciable effect”. Besides, the IC50 with Lck is 18.5 µM.
